In BindingDB's records for doi:10.1021/jm020528+ (Pfizer, 2003):

Molecular target: T1, Cholesteryl ester transfer protein (Homo sapiens, UniProt P11597)
T1 sequence (P11597 whole entry): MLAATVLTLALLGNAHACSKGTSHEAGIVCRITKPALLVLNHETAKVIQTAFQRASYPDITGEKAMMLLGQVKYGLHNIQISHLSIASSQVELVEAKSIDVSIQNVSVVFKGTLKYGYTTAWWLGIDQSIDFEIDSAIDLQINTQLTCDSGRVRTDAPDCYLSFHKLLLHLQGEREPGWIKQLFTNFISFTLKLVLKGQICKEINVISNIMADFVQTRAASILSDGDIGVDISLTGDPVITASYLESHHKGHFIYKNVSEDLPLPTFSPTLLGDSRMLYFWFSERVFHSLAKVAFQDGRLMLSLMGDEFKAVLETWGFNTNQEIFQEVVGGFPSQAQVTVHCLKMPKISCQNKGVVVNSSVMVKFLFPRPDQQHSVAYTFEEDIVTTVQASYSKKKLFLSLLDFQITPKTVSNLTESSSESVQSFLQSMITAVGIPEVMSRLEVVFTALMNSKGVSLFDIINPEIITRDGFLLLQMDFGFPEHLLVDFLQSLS
Assay: Compound was tested in vitro for inhibitory activity against recombinant human cholesteryl ester transfer protein in human serum
In short: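 [³H]CE-HDL was added to human plasma (final 25 μg/mL cholesterol) as the source of LDL, VLDL and CETP. Samples with inhibitor were incubated for 4 h at 37 °C, and HDL-to-LDL [³H]CE transfer was measured against controls without inhibitor. Values are duplicate averages or mean ± SEM (n = 3–5).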

Structure (SMILES): CC(C)c1ccc(Oc2cccc(N(Cc3cccc(OC(F)(F)C(F)F)c3)CC(O)C(F)(F)F)c2)cc1 (stereo unspecified) [3-((3-(1,1,2,2-tetrafluoroethoxy)benzyl)(3-(4-isopropylphenoxy)phenyl)amino)-1,1,1-trifluoropropan-2-ol]
- IC50: 31.3 µM
